Sampled rows, rich in hits. Any-hit rate of the full collection: about 2.6%.
SENP7 block = inhibitors of human SENP7 protease | Q9BQF6 | recombinant SENP7, Z-RLRGG-aminoluciferin luminescence, 40 min | inhibition, % at 5 µM | actives 1.5% (n = 330,000) | AID 434973;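 active means inhibition above about 50% at the single test dose, limit read from the data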;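 further: plate controls were DMSO with enzyme for no effect and no enzyme buffer wells for full effect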
SENP6 inh = SENP6 protease inhibition; Recombinant SENP6 catalytic domain, aminoluciferin luminescence; inhibition, % at 10 µM; actives 1.8% (n = 330,000); Q9GZR1;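 active means inhibition above about 50% at the single tested dose, limit read from the data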;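 further: plate controls were DMSO wells with enzyme for no effect and DMSO wells lacking enzyme for full effect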
Platelet DG rel = platelet dense granule release activity. human platelet-rich plasma, SFLLRN dense granule ATP release, luminescence. actives 0.22% (n = 300,000). inhibition, %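 (compounds screened at 7.5 µM in platelet-rich plasma)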;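 active means mean replicate score, as percent of positive control, at or above 50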
SENP8 block-1 = blocks the human protease SENP8; Q96LD8; purified SENP8, Z-RLRGG-aminoluciferin cleavage, luminescence; inhibition, % at 10 µM; actives 1.2% (n = 330,000); AID 2540; in the data active means inhibition above about 50%
Target sequence (Q96LD8 whole entry, looked up): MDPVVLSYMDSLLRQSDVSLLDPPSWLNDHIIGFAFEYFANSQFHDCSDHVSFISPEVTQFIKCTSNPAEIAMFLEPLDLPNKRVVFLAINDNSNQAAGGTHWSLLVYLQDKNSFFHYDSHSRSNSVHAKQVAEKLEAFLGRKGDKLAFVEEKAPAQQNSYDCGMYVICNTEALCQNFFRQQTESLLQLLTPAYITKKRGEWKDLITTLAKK
SENP8 block-2 = blocks human SENP8 cleavage of Nedd8 substrate. Q96LD8. recombinant SENP8, Nedd8 substrate fluorescence. actives 0.64% (n = 360,000). inhibition, % at 20 µM; in the data active means inhibition mostly above about 40%, no sharp cut-off; inactive means mostly below about 27%
SENP1 inh = inhibitors of human SENP1 SUMO protease catalytic domain | Q9P0U3 | recombinant SENP1 catalytic domain, CyPet-SUMO1-YPet FRET cleavage | inhibition, % at 10 µM | actives 0.21% (n = 360,000) | AID 624204;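 active means inhibition at least 30% at 10 µM, raw YFP signal under a set limit, fluorescence ratio 0.5 to 1.5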;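 further: 0% = enzyme with DMSO and 100% = no enzyme wells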
Target sequence (Q9P0U3 419-644 limits assumed): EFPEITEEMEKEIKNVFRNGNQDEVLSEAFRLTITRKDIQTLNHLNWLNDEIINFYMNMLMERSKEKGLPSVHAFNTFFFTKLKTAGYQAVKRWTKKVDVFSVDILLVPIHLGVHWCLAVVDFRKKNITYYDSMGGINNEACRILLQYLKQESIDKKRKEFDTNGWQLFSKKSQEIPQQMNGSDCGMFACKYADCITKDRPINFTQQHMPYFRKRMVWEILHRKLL
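Material – human SENP1 catalytic domain · Input – SENP1 enzyme, 20 pM final · Compound dosing – single concentration of 10 µM compound, 0.5% DMSO final · Timing – enzyme reaction for 50 min at room temperature, dark · Measured by – FRET fluorescence in CFP and YFP emission channels · Control set – no-enzyme wells low, DMSO-plus-enzyme wells high control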
SENP1 inh conf = confirmation of human SENP1 SUMO protease inhibitors. shares compounds with SENP1 inh. recombinant SENP1, CyPet-SUMO1-YPet FRET cleavage. inhibition, % at 10 µM. actives 34% (n = 520); in the data active means inhibition mostly above about 35%, no sharp cut-off; inactive means mostly below about 32%;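 further: 0% = enzyme with DMSO and 100% = no enzyme control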
SENP1 kin conf = confirmation of human SENP1 SUMO protease inhibitors, kinetic | shares compounds with SENP1 inh | recombinant SENP1, CyPet-SUMO1-YPet FRET kinetic cleavage | inhibition, % at 10 µM | actives 26% (n = 520) | AID 651690; in the data active means inhibition mostly above about 32%, no sharp cut-off; inactive means mostly below about 29%;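 further: 0% = DMSO with enzyme and 100% = no enzyme substrate only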
Numbers without * were called inactive.

N#CC1=C(N)Oc2cc(Nc3ccccc3)ccc2C1c1ccncc1 (centres undefined) was read as SENP7 block -4, SENP6 inh -15, Platelet DG rel -29, SENP8 block-1 -4, SENP8 block-2 38, SENP1 inh 77*, SENP1 inh conf 31* and SENP1 kin conf 24.
For O=c1[nH]c(/C(Cl)=C/c2cc(Cl)ccc2O)nc2cc(Cl)ccc12 the results were SENP7 block -6, SENP6 inh -3, Platelet DG rel -7, SENP8 block-1 -6, SENP8 block-2 -31, SENP1 inh 59*, SENP1 inh conf 89* and SENP1 kin conf 73*.
Nc1ncnc2c1ncn2[C@@H]1O[C@H](C(=O)Nc2ccc(Oc3ccccc3)nc2)[C@@H](O)[C@H]1O was read as SENP8 block-2 17 and SENP1 inh -1.
O=C(Nc1ccc2c(c1)OCCO2)c1c(Cl)cccc1Cl was read as SENP8 block-2 17 and SENP1 inh 2.
`O=C(c1ccccc1)[C@@H]1[C@@H]2C(=O)N(c3ccc(F)cc3)C(=O)[C@@H]2C2CCCN21` (some centres undefined) gave SENP7 block -8, SENP6 inh -21, Platelet DG rel -3, SENP8 block-1 -5, SENP8 block-2 2, SENP1 inh 76*, SENP1 inh conf 73* and SENP1 kin conf 48*.
C=CCc1c(C)nc(-c2ccccc2)nc1Nc1ccccc1O was read as SENP7 block 4, SENP6 inh -6, Platelet DG rel 6, SENP8 block-1 -4, SENP8 block-2 13, SENP1 inh 47*, SENP1 inh conf 15 and SENP1 kin conf 11.
For CCCCNc1c(-c2cccnc2)nc2nc(C)cc(C)n12 the results were SENP8 block-2 -26, SENP1 inh 36*, SENP1 inh conf 19 and SENP1 kin conf 15.
Cc1ccc(S(=O)(=O)CCSc2nc(C)cc(C(F)(F)F)c2C#N)cc1 was read as SENP7 block 10, SENP6 inh -2, Platelet DG rel -1, SENP8 block-1 6, SENP8 block-2 -21, SENP1 inh 72*, SENP1 inh conf 22 and SENP1 kin conf 16.
`CCc1ccc(/C=N/Nc2ncnc3nc[nH]c23)cc1` gave SENP7 block 38, SENP6 inh 17, Platelet DG rel 11, SENP8 block-1 21, SENP8 block-2 8 and SENP1 inh -1.
For CCN1CCN(c2nc3c(C)cccn3c(=O)c2C=C(C#N)C#N)CC1 the results were SENP7 block -6, SENP6 inh -3, Platelet DG rel -2, SENP8 block-1 -5, SENP8 block-2 -164 and SENP1 inh -23.
For CC(=O)Oc1ccc(Cl)cc1/C=C/c1ccc2ccccc2n1 the results were SENP7 block 43, SENP6 inh 26, Platelet DG rel 2, SENP8 block-1 18, SENP8 block-2 -223, SENP1 inh 34*, SENP1 inh conf 38* and SENP1 kin conf 16.
Screening N#CCSc1ccccc1NC(=O)CN1C(=O)C(=O)N(Cc2ccccc2)C1=O returned SENP7 block -1, SENP6 inh 3, SENP8 block-1 1, SENP8 block-2 3, SENP1 inh 38*, SENP1 inh conf 14 and SENP1 kin conf 11.
`CC(NC(=O)c1ccccc1F)c1nnc(SCC(=O)NC2=NCCS2)n1C` (centres undefined) gave SENP7 block 3, SENP6 inh 2, Platelet DG rel 8, SENP8 block-1 -1, SENP8 block-2 6 and SENP1 inh 3.
Screening CC(=O)Oc1cc(C(=O)OCC(=O)NC23CC4CC(CC(C4)C2)C3)cc(OC(C)=O)c1OC(C)=O returned SENP8 block-2 0 and SENP1 inh 1.
Screening CN(C)NC(=S)Nc1ccc2nc(-c3ccccn3)c(-c3ccccn3)nc2c1 returned SENP7 block -13, SENP6 inh -6, Platelet DG rel 4, SENP8 block-1 -2, SENP8 block-2 -92, SENP1 inh 59*, SENP1 inh conf 38* and SENP1 kin conf 31.
Screening O=C(COc1ccccc1)Nc1cc(Cl)ccc1Cl returned SENP7 block -3, SENP6 inh 2, Platelet DG rel 4, SENP8 block-1 -22, SENP8 block-2 16 and SENP1 inh 2.
Screening COC(=O)[C@]12CCCCC=C1N(Cc1ccccc1)C(=O)[C@H](CC(=O)NCCC(C)C)C2 returned SENP8 block-2 10 and SENP1 inh 0.
Screening CCc1ccc(NC(=O)/C(C#N)=C/c2cc3ccc(C)cc3nc2N2CCOCC2)cc1 returned SENP7 block -4, SENP6 inh 13, Platelet DG rel -2, SENP8 block-1 2, SENP8 block-2 -118 and SENP1 inh 30.
`Cn1cnnc1SCC(=O)N/N=C/c1ccc(OCC(N)=O)cc1` gave SENP7 block -10, SENP6 inh -6, Platelet DG rel -3, SENP8 block-1 -3, SENP8 block-2 7 and SENP1 inh 0.
`CSc1ccc(/C=N/NC(=O)c2ccccc2Cl)cc1` gave SENP7 block 6, SENP6 inh -40, Platelet DG rel 1, SENP8 block-1 -11, SENP8 block-2 -53 and SENP1 inh 1.
Cc1ccc(S(=O)(=O)NCCC(=O)N2CCC(C(N)=O)CC2)cc1C was read as SENP7 block 11, SENP6 inh -1, Platelet DG rel 16, SENP8 block-1 -3, SENP8 block-2 3 and SENP1 inh 1.
Cc1c(/C=N/Nc2ccc(F)cc2)c(O)n(C)c(=O)c1C#N was read as SENP7 block 9, SENP6 inh 13, Platelet DG rel 1, SENP8 block-1 18, SENP8 block-2 -8 and SENP1 inh -8.

Compound activity from PubChem BioAssay.
